Here are results for 13 molecules from ChEMBL document CHEMBL1149246, “Discovery of bicyclic thymidine analogues as selective and high-affinity inhibitors of Mycobacterium tuberculosis thymidine monophosphate kinase” (J Med Chem, 2004).

The term Ki denotes the equilibrium dissociation constant of an inhibitor or competing ligand from its target. The term Km denotes the substrate concentration at which the rate is half of its maximum.

The source made the active and inactive calls. The rule behind the calls is not given here.

The target of series [1] is T1, Thymidylate kinase (Mycobacterium tuberculosis, UniProt P9WKE1).
T1 sequence (P9WKE1 whole entry): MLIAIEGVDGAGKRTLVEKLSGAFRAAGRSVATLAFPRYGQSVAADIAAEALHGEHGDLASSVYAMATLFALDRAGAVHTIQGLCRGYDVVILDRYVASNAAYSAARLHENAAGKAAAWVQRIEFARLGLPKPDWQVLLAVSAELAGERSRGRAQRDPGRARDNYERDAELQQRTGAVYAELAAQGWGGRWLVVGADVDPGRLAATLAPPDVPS
In words: Inhibition of Mycobacterium tuberculosis TMPK by coupled spectrophotometric assay.

For series [2], the target named is T2, Thymidylate kinase (Homo sapiens, UniProt P23919).
T2 sequence (P23919 whole entry): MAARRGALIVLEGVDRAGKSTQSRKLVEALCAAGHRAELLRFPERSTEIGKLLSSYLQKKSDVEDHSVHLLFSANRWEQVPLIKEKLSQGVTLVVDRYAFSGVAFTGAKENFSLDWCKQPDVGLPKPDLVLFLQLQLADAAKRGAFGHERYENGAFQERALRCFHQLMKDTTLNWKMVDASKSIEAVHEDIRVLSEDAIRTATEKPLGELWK
In words: (§1) Inhibition of human TMPK by coupled spectrophotometric assay. The gist of the method: (§2)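 Thymidylate kinase activity (M. tuberculosis or human enzyme) measured by coupled spectrophotometric assay at 334 nm, following NADH consumption. Medium: 50 mM Tris-HCl pH 7.4, 50 mM KCl, 2 mM MgCl2, 0.2 mM NADH, 1 mM phosphoenol pyruvate, 2 units each lactate dehydrogenase, pyruvate kinase and nucleoside diphosphate kinase. ATP fixed at 0.5 mM, dTMP at 0.05 mM; analogue 0.1–2.5 mM.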

Series [3] can be described thus: Selectivity index, Ki for human TMPK/Ki for Mycobacterium tuberculosis TMPK.
The target of series [4] is T3, Thymidylate kinase (Homo sapiens) (UniProt P23919).
T3 sequence (whole entry): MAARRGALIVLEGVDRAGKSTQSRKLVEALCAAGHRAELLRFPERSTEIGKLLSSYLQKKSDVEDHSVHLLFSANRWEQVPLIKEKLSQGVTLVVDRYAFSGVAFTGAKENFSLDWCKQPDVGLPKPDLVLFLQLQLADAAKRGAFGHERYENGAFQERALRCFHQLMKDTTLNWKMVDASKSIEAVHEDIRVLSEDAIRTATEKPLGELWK
Put plainly: Inhibition of human TMPK at 2 mM by coupled spectrophotometric assay. Summed up:
as §2

Series [5] concerns the target T4, Thymidylate kinase (Mycobacterium tuberculosis) (UniProt P9WKE1).
T4 sequence (whole entry): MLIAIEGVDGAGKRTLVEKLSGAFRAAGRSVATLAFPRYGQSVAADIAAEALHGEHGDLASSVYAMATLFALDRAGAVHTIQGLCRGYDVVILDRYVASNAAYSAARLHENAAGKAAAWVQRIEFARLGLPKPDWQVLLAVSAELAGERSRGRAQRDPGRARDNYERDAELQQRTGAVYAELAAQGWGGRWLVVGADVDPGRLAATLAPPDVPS
Put plainly: Inhibition of Mycobacterium tuberculosis TMPK at 1 mM by coupled spectrophotometric assay. Summed up:
as §2

Compound in series [6]: Cc1cn([C@H]2C[C@H](O)[C@@H](COP(=O)(O)O)O2)c(=O)[nH]c1=O
The description is as §1. Summed up:
as §2

In turn, `Cc1cn([C@@H]2O[C@H](CF)[C@@H](CN=[N+]=[N-])[C@H]2F)c(=O)[nH]c1=O` yielded an inhibition constant (Ki) on Thymidylate kinase [1] of 80 µM. As to `Cc1cn([C@@H]2O[C@H](CO)[C@H]3CNC(=S)O[C@H]32)c(=O)[nH]c1=O`, the values for the Ki at Thymidylate kinase [2] and on Thymidylate kinase [1] were 700 µM and 3.5 µM, respectively. Moreover, the Ratio Ki in series [3] was 200. Consider `Cc1cn([C@H]2C[C@H](O)[C@@H](COP(=O)(O)O)O2)c(=O)[nH]c1=O`, for which the Selectivity index in series [3] is 1.1.

In the case of `Cc1cn([C@H]2C[C@H](CN=[N+]=N)[C@@H](CO)O2)c(=O)[nH]c1=O`, the Ki on Thymidylate kinase [2] came out at 1040 µM; on Thymidylate kinase [1], 40 µM. Besides, the Ratio Ki in series [3] came to 26. For the molecule `Cc1cn([C@H]2C[C@H](CN)[C@@H](CO)O2)c(=O)[nH]c1=O`, on Thymidylate kinase [2], the Ki is 220 µM. Further, the Ratio Ki in series [3] amounted to 3.9. Turning to `Cc1cn([C@H]2C[C@H](O)[C@@H](CO)O2)c(=O)[nH]c1=O` [DOXRIBTIMINE], the inhibition constant (Ki) at Thymidylate kinase [2] was 180 µM. For the molecule `Cc1cn([C@@H]2O[C@H](CO)[C@H]3CNC(=O)O[C@H]32)c(=O)[nH]c1=O`, the Ki on Thymidylate kinase [2] was 1100 µM; on Thymidylate kinase [1], 13.5 µM. Moreover, the Ratio Ki in series [3] turned out to be 81.5.

For the molecule `Cc1cn([C@@H]2O[C@H](CO)[C@@H](CN=[N+]=[N-])[C@H]2Cl)c(=O)[nH]c1=O`, the Ki at Thymidylate kinase [1] was found to be 180 µM. On to `Cc1cn([C@@H]2C[C@H](CN=[N+]=[N-])[C@@H](CO)O2)c(=O)[nH]c1=O`, for which the inhibitory constant (Ki) on Thymidylate kinase [1] came out at 29 µM. The outcome in series [4] was inactive. At Thymidylate kinase [1], `Cc1cn([C@@H]2O[C@H](CO)[C@@H](CN=[N+]=[N-])[C@H]2F)c(=O)[nH]c1=O` registered a Ki of 165 µM. On Thymidylate kinase [1], `Cc1cn([C@@H]2O[C@H](CO)[C@@H](CN)[C@H]2Cl)c(=O)[nH]c1=O` had a Ki of 390 µM. Turning to `Cc1cn([C@@H]2O[C@H](CO)[C@@H](CN)[C@H]2F)c(=O)[nH]c1=O`, the outcome in series [5] was inactive.

B1: Thymidylate kinase (Homo sapiens), P23919 (protein)
chain: MAARRGALIVLEGVDRAGKSTQSRKLVEALCAAGHRAELLRFPERSTEIGKLLSSYLQKKSDVEDHSVHLLFSANRWEQVPLIKEKLSQGVTLVVDRYAFSGVAFTGAKENFSLDWCKQPDVGLPKPDLVLFLQLQLADAAKRGAFGHERYENGAFQERALRCFHQLMKDTTLNWKMVDASKSIEAVHEDIRVLSEDAIRTATEKPLGELWK
Take B1: the Michaelis-Menten constant (Km) in series [6] was found to be 5 µM.
